Data on 15 molecules can be found in ChEMBL document CHEMBL2040835, “Disubstituted Bis-THF Moieties as New P2 Ligands in Nonpeptidal HIV-1 Protease Inhibitors” (ACS Med Chem Lett, 2011).

The subject of series [1] is Human immunodeficiency virus 1. The experiment in a line: Selectivity index, ratio of EC50 for Human immunodeficiency virus 1 isolate M1 expressing protease L10I, M46I, I64V, I84V, L90M, I93L mutant to EC50 for Human immunodeficiency virus 1 3B expressing wild-type protease. Format: functional. In outline:
(§1)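 Fold change is the EC50 against the multi-PI-resistant mutant divided by the EC50 against wild-type HIV-1 IIIB. Both EC50s come from cell-based assays in MT4 cells run in quadruplicate.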

Series [2] has as its system Human immunodeficiency virus 1. The experiment in a line: Antiviral activity against Human immunodeficiency virus 1 isolate M2 expressing protease L10I, I13V, M46I, I50V, L63P, L76V mutant infected in human MT4 cells. Format: functional, organism-based. Particulars: Human immunodeficiency virus 1, isolate M2, MT4. In a few lines: (§2)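 Cell-based antiviral assay in MT4 cells infected with a multi-PI-resistant HIV-1 mutant carrying clinically observed primary protease mutations. EC50 determined, with all assays run in quadruplicate.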

Series [3] has as its system Human immunodeficiency virus 1. Kind of series: Antiviral activity against Human immunodeficiency virus 1 3B expressing wild-type protease infected in human MT4 cells. Format: functional, organism-based. In outline:
(§3)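 Cell-based antiviral assay in MT4 cells infected with wild-type HIV-1 IIIB, read as EC50. Run in quadruplicate. It was also repeated in the presence of 50% human serum as an indicator of plasma protein binding.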

The test system of series [4] is Human immunodeficiency virus 1. Kind of series: Selectivity index, ratio of EC50 for Human immunodeficiency virus 1 isolate M2 expressing protease L10I, I13V, M46I, I50V, L63P, L76V mutant to EC50 for Human immunodeficiency virus 1 3B expressing wild-type protease. Format: functional. In outline:
as §1

Another series has as its target Protease (Human immunodeficiency virus 1, UniProt Q9YQ12). The experiment in a line: Inhibition of Human immunodeficiency virus 1 3B protease.
Series [5] in a line: Selectivity index, ratio of CC50 for human MT4 cells to EC50 for Human immunodeficiency virus 1 3B. Format: toxicity, cell-based. In a few lines:
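Selectivity index is calculated as CC50 divided by EC50 against HIV-1 IIIB in the cell-based assay.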

Series [6] deals with Human immunodeficiency virus 1. Kind of series: Antiviral activity against Human immunodeficiency virus 1 3B expressing wild-type protease infected in human MT4 cells in presence of 50% human serum. It counts as functional, organism-based. In a few lines:
as §3

The nature of series [7]: Cytotoxicity against human MT4 cells. Format: cell-based.
Series [8] concerns Human immunodeficiency virus 1. The experiment in a line: Selectivity index, ratio of EC50 for Human immunodeficiency virus 1 isolate M3 expressing protease L10I, K20R, M36I, G48V, I62V, A71V, V82A, I93L mutant to EC50 for Human immunodeficiency virus 1 3B expressing wild-type protease. It counts as functional. In outline:
as §1

Series [9] concerns Human immunodeficiency virus 1. The experiment in a line: Antiviral activity against Human immunodeficiency virus 1 isolate M3 expressing protease L10I, K20R, M36I, G48V, I62V, A71V, V82A, I93L mutant infected in human MT4 cells. Format: functional, organism-based. Particulars: Human immunodeficiency virus 1, isolate M3, MT4.
Series [10] concerns Human immunodeficiency virus 1. Kind of series: Antiviral activity against Human immunodeficiency virus 1 isolate M1 expressing protease L10I, M46I, I64V, I84V, L90M, I93L mutant infected in human MT4 cells. Format: functional, organism-based. Particulars: Human immunodeficiency virus 1, isolate M1, MT4. In outline:
as §2

Chain of Protease (Q9YQ12 whole entry): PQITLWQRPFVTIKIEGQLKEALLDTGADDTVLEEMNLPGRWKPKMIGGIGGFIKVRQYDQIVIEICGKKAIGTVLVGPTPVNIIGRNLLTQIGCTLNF

Take `CNc1nc2ccc(S(=O)(=O)N(CC(C)C)C[C@@H](O)[C@H](Cc3ccccc3)NC(=O)O[C@H]3CO[C@H]4OC[C@H](OCCOC)[C@H]43)cc2o1`: the “Ratio EC50” value in [1] amounted to 0.8; in series [4] it was 1.3; in series [8], 0.5. The half-maximal effective concentration (EC50) was 10.8 nM in series [2]; 8.6 nM in series [3]; 24 nM in series [6]; 4.3 nM in series [9]; 6.9 nM in series [10]. Half-maximal inhibition against Protease (IC50) was put at 1.5 nM. Besides, in [5], the selectivity ratio was more than 2000. In series [7], this molecule gave a CC50 of more than 9800 nM.

Consider `CC(C)CN(C[C@@H](O)[C@H](Cc1ccccc1)NC(=O)O[C@H]1CO[C@H]2OC[C@H](Oc3ccccc3)[C@H]21)S(=O)(=O)c1ccc(N)cc1`, for which the “Ratio EC50” value was found to be 3.7 in series [1], 28 in series [4] and 0.7 in series [8]. Further, the 50% effective concentration (EC50) came out at 249 nM in series [2]; 8.9 nM in [3]; 47.2 nM in [6]; 6.5 nM in series [9]; 32.5 nM in [10]. Further, the selectivity ratio in [5] was more than 2000. Also, the half-maximal cytotoxic concentration (CC50) in [7] was more than 9800 nM.

With `CNc1nc2ccc(S(=O)(=O)N(CC(C)C)C[C@@H](O)[C@H](Cc3ccccc3)NC(=O)O[C@H]3CO[C@H]4OC[C@H](OCSC)[C@H]43)cc2o1`, the “Ratio EC50” value in [1] was determined as 3; in series [4] it was 7.1; in series [8], 1.7. The EC50 in series [2] came out at 9.3 nM; in [3], 1.3 nM; in series [6], 6.7 nM; in series [9], 2.2 nM; in series [10], 3.9 nM. Besides, the selectivity ratio in series [5] is more than 2000. In addition, the CC50 in series [7] is more than 9800 nM.

As for `COC(=O)N[C@H](C(=O)N[C@@H](Cc1ccccc1)[C@@H](O)CN(Cc1ccc(-c2ccccn2)cc1)NC(=O)[C@@H](NC(=O)OC)C(C)(C)C)C(C)(C)C` [ATAZANAVIR], the “Ratio EC50” value in series [1] is 8.4; in [4], 0.5; in [8] it was 8.8. Also, the concentration for a half-maximal effect (EC50) in series [2] was found to be 3.2 nM; in [3], 6.9 nM; in [6], 13.3 nM; in [9], 60.5 nM; in series [10] it was 58 nM. In addition, the selectivity ratio in series [5] was more than 2000. The same molecule registered a CC50 in series [7] of more than 9800 nM.

Consider `CNc1nc2ccc(S(=O)(=O)N(CC(C)C)C[C@@H](O)[C@H](Cc3ccccc3)NC(=O)O[C@H]3CO[C@H]4OC[C@H](OCOC)[C@H]43)cc2o1`, for which the “Ratio EC50” value in series [1] is recorded as 1.2; in series [4] it was 2.4; in series [8], 0.7. Moreover, the half-maximal effective concentration (EC50) in [2] came to 11.2 nM; in series [3] it was 3.4 nM; in series [6], 7 nM; in series [9] it was 1.9 nM; in series [10], 5 nM. The selectivity ratio in series [5] was more than 2000. Further, the half-maximal cytotoxic concentration (CC50) in series [7] is more than 9800 nM.

Consider `CNc1nc2ccc(S(=O)(=O)N(CC(C)C)C[C@@H](O)[C@H](Cc3ccccc3)NC(=O)O[C@H]3CO[C@H]4OC[C@H](O)[C@H]43)cc2o1`, for which the “Ratio EC50” value in series [1] came to 0.9; in series [4], 0.8; in series [8] it was 0.8. In addition, the EC50 in [2] came out at 108 nM; in [3], 138 nM; in series [6] it was 446 nM; in [9], 104 nM; in series [10], 125 nM.

Take `CC(C)CN(C[C@@H](O)[C@H](Cc1ccccc1)NC(=O)O[C@H]1CO[C@H]2OC[C@H](OCc3ccccc3)[C@H]21)S(=O)(=O)c1ccc(N)cc1`: the “Ratio EC50” value came to 3.1 in series [1], 12 in [4] and 1.1 in [8]. The EC50 in series [2] stood at 18 nM; in [3] it was 1.5 nM; in series [6], 12.1 nM; in series [9], 1.7 nM; in [10], 4.7 nM. The same molecule returned an IC50 at Protease of 3.5 nM. Further, the selectivity ratio in series [5] was more than 2000. The 50% cytotoxic concentration (CC50) in series [7] was more than 9800 nM.

As for `CC(C)CN(C[C@@H](O)[C@H](Cc1ccccc1)NC(=O)O[C@H]1CO[C@H]2OCC[C@H]21)S(=O)(=O)c1ccc(N)cc1`, the EC50 is 51 nM in series [2]; 6.6 nM in [3]; 17.2 nM in series [6]; 2.3 nM in series [9]; 11.3 nM in series [10]. The half-maximal cytotoxic concentration (CC50) in series [7] is more than 9800 nM.

Take `CNc1nc2ccc(S(=O)(=O)N(CC(C)C)C[C@@H](O)[C@H](Cc3ccccc3)NC(=O)O[C@H]3CO[C@H]4OC[C@H](OCc5ccc(F)cc5)[C@H]43)cc2o1`: the “Ratio EC50” value came to 1.8 in series [1], 3.8 in series [4] and 1.6 in [8]. In addition, the concentration giving a half-maximal response (EC50) in series [2] turned out to be 2.3 nM; in [3] it was 0.6 nM; in series [6], 4 nM; in [9], 1 nM; in series [10], 1.1 nM. Further, the selectivity ratio in series [5] is more than 2000. For the same molecule, the CC50 in series [7] is more than 9800 nM.

On to `CNc1nc2ccc(S(=O)(=O)N(CC(C)C)C[C@@H](O)[C@H](Cc3ccccc3)NC(=O)O[C@H]3CO[C@H]4OC[C@H](OCc5cccc(F)c5)[C@H]43)cc2o1`, for which the “Ratio EC50” value in series [1] is 1.2; in series [4], 2.7; in [8], 1.3. Also, the EC50 in series [2] worked out at 1.7 nM; in series [3], 0.6 nM; in series [6] it was 3.7 nM; in [9], 0.8 nM; in [10], 0.8 nM. The selectivity ratio in [5] is more than 2000. Besides, the half-maximal cytotoxic concentration (CC50) in [7] is more than 9800 nM.

Turning to `Cc1cccc(C)c1OCC(=O)N[C@@H](Cc1ccccc1)[C@@H](O)C[C@H](Cc1ccccc1)NC(=O)[C@H](C(C)C)N1CCCNC1=O` [LOPINAVIR], the concentration giving a half-maximal response (EC50) in series [2] was 307 nM; in series [3] it was 13.9 nM; in [6], 63.2 nM; in [10], 115 nM. The cytotoxic concentration (CC50) in series [7] was more than 9800 nM.

On to `CNc1nc2ccc(S(=O)(=O)N(CC(C)C)C[C@@H](O)[C@H](Cc3ccccc3)NC(=O)O[C@H]3CO[C@H]4OC[C@H](OCc5ccc(F)cc5F)[C@H]43)cc2o1`, for which the figures for the “Ratio EC50” value in series [1], in [4] and in series [8] were 2, 4.1 and 1.3, respectively. Also, the EC50 in series [2] was 2.3 nM; in series [3] it was 0.6 nM; in [6], 5.4 nM; in series [9], 0.7 nM; in series [10], 1.1 nM. The selectivity ratio in series [5] is more than 2000. In [7], this molecule gave a CC50 of more than 9800 nM.

As for `CNc1nc2ccc(S(=O)(=O)N(CC(C)C)C[C@@H](O)[C@H](Cc3ccccc3)NC(=O)O[C@H]3CO[C@H]4OC[C@H](OCc5ccccc5F)[C@H]43)cc2o1`, the “Ratio EC50” value in series [1] came out at 2; in [4], 3.1; in series [8], 1.3. Further, the EC50 in [2] turned out to be 2.1 nM; in series [3], 0.7 nM; in [6] it was 4 nM; in series [9], 0.9 nM; in [10] it was 1.3 nM. The selectivity ratio in [5] was more than 2000. Moreover, the CC50 in series [7] is more than 9800 nM.

`CNc1nc2ccc(S(=O)(=O)N(CC(C)C)C[C@@H](O)[C@H](Cc3ccccc3)NC(=O)O[C@H]3CO[C@H]4OCC[C@H]43)cc2o1`: the “Ratio EC50” value is given as 1.2 in series [1], 1.4 in series [4] and 0.4 in series [8]. For the same molecule, the EC50 in [2] is 3.2 nM; in series [3], 2.3 nM; in series [6] it was 8.3 nM; in series [9], 0.9 nM; in series [10], 2.7 nM. For the same molecule, the selectivity ratio in series [5] is more than 2000. This molecule also yielded a CC50 in series [7] of more than 9800 nM.

Consider `CNc1nc2ccc(S(=O)(=O)N(CC(C)C)C[C@@H](O)[C@H](Cc3ccccc3)NC(=O)O[C@H]3CO[C@H]4OC[C@H](OCc5ccccc5)[C@H]43)cc2o1`, for which the “Ratio EC50” value in [1] was 2.2; in series [4], 4.5; in series [8], 1.3. For the same molecule, the concentration for a half-maximal effect (EC50) is 3.4 nM in [2]; 0.8 nM in series [3]; 3.7 nM in series [6]; 1 nM in series [9]; 1.7 nM in [10]. The selectivity ratio in series [5] is more than 2000. The molecule also showed a half-maximal cytotoxic concentration (CC50) in series [7] of more than 9800 nM.

As a reminder, the EC50 is the midpoint of the concentration-response curve. By IC50 is commonly meant the concentration that gives 50% inhibition. In general, CC50 refers to the concentration at which the toxic effect on the cells reaches its halfway point.
